Key:
Settings in all cases: stereoisomer not certain
UniProt Q8VF43 = biological target: T1, UniProt Q8VF43
T1 sequence (whole entry): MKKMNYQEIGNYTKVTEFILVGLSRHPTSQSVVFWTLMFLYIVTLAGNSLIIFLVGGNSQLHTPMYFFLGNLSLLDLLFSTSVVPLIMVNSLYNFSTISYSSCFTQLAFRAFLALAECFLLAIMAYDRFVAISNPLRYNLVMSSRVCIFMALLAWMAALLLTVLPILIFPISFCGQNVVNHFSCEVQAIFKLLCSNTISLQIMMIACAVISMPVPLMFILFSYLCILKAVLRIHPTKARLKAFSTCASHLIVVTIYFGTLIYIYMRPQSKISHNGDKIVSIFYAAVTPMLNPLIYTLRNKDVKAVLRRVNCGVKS
Summary of the method: (§1)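 Assay methods differ from source to source, frequently being transient luciferase assays in mammalian cell lines. For each receptor–molecule pair, the label responsive (active) applies when the original authors judged the measured signal statistically different from baseline, and non-responsive (inactive) applies otherwise.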

UniProt Q8VF52 = biological target: T2, UniProt Q8VF52
T2 sequence (whole entry): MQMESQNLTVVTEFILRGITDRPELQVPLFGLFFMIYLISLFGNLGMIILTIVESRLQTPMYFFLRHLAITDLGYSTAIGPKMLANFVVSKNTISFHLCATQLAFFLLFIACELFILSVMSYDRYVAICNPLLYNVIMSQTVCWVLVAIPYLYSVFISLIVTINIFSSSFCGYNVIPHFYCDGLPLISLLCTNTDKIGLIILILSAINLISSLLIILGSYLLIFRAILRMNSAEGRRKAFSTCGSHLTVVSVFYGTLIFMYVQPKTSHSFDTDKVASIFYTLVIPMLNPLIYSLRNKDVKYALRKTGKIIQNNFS
Summary of the method: as §1

UniProt Q8VFM8 = biological target: T3, UniProt Q8VFM8
T3 sequence (whole entry): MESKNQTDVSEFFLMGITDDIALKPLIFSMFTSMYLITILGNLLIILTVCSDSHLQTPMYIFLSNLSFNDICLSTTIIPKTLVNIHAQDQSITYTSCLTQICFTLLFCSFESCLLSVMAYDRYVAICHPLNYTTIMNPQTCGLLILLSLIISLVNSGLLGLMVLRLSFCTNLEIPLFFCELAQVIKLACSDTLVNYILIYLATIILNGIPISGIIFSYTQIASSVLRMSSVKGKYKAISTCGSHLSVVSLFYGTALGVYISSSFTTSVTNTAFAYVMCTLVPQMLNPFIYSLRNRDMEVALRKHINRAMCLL
Summary of the method: as §1

UniProt Q8VFP5 = biological target: T4, UniProt Q8VFP5
T4 sequence (whole entry): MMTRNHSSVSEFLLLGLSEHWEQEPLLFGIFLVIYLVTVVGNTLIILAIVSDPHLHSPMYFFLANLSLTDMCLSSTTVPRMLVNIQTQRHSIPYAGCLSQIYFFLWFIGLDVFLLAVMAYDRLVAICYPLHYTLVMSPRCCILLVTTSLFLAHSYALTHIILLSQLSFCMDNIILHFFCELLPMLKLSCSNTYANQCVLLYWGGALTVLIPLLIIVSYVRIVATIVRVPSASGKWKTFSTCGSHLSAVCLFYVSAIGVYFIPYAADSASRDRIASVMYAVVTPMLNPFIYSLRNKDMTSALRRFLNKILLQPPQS
Summary of the method: as §1

UniProt Q8VG01 = biological target: T5, UniProt Q8VG01
T5 sequence (whole entry): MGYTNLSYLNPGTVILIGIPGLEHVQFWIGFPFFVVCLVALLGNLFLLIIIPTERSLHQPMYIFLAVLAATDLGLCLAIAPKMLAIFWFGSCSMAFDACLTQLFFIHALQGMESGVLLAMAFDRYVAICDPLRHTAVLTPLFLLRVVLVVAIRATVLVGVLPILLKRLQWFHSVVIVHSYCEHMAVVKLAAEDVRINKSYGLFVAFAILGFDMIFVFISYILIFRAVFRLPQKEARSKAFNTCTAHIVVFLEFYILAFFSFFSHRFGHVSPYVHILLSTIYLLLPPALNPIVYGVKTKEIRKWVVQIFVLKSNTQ
Summary of the method: as §1

UniProt Q8VF24 = biological target: T6, UniProt Q8VF24
T6 sequence (whole entry): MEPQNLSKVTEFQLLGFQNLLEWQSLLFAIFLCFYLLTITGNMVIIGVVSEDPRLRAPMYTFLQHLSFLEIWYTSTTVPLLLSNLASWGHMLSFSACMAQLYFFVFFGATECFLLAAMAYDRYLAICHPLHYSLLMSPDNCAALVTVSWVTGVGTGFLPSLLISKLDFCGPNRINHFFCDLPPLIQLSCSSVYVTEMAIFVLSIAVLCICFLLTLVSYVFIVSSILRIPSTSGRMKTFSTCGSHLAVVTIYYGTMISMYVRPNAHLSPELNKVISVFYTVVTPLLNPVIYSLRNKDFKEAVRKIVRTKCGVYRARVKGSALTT
Summary of the method: as §1

UniProt Q8VF44 = biological target: T7, UniProt Q8VF44
T7 sequence (whole entry): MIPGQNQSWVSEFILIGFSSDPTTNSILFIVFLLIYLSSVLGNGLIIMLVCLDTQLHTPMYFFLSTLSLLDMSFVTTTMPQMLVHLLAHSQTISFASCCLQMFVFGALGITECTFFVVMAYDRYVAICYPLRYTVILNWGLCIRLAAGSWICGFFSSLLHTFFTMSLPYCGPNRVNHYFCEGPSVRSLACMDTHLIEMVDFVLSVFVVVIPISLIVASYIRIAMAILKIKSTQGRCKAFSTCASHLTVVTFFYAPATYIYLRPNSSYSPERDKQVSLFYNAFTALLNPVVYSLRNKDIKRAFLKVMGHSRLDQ
Summary of the method: as §1

UniProt Q8VFG6 = biological target: T8, UniProt Q8VFG6
T8 sequence (whole entry): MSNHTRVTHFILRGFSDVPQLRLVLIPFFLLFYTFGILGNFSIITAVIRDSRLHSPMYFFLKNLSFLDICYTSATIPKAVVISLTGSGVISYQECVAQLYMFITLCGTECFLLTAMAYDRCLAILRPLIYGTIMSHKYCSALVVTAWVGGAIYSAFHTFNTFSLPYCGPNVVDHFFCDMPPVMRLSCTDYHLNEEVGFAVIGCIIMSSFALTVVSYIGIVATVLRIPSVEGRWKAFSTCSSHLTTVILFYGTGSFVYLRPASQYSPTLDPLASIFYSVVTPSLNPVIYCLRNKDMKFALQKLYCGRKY
Summary of the method: as §1

UniProt Q8VFZ6 = biological target: T9, UniProt Q8VFZ6
T9 sequence (whole entry): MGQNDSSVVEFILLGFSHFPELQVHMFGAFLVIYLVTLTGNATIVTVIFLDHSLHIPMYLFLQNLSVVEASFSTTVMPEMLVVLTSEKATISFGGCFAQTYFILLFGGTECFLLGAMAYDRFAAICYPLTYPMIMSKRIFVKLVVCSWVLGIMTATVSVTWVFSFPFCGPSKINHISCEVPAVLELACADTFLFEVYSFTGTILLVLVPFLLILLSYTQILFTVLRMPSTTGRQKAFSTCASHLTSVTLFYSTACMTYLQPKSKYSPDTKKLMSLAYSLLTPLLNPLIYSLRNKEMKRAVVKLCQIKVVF
Summary of the method: as §1

UniProt Q8VG22 = biological target: T10, UniProt Q8VG22
T10 sequence (whole entry): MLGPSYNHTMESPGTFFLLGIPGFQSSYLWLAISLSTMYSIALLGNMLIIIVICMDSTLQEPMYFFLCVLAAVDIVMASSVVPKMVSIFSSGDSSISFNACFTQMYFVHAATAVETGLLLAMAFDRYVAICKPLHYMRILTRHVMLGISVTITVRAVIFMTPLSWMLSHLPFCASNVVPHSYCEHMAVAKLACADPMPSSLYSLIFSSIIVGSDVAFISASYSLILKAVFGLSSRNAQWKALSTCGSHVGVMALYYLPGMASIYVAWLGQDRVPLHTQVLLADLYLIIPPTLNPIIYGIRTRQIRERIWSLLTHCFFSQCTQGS
Summary of the method: as §1

UniProt Q8VG26 = biological target: UniProt Q8VG26
Sequence of UniProt Q8VG26 (Q8VG26 as listed by the source): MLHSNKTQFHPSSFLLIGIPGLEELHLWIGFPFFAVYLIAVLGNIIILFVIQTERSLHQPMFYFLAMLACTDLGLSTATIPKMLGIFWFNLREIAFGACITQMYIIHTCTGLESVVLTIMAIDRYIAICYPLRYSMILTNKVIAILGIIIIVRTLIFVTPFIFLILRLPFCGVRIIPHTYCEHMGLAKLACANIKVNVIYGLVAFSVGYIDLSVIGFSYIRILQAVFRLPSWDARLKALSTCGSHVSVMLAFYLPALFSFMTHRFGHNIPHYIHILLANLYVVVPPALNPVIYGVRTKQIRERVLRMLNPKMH
Summary of the method: as §1

UniProt Q8VF73 = biological target: UniProt Q8VF73
Sequence of UniProt Q8VF73 (Q8VF73 as listed by the source): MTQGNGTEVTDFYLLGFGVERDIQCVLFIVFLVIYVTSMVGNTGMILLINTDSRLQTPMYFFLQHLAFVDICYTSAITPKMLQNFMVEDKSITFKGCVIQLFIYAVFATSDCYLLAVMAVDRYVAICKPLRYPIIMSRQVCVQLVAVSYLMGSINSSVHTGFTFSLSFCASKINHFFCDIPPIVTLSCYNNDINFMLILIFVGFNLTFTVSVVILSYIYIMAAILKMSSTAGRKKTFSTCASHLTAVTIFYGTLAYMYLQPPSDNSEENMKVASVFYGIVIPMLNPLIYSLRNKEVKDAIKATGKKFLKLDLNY
Summary of the method: as §1

UniProt Q8VFB8 = biological target: UniProt Q8VFB8
Sequence of UniProt Q8VFB8 (Q8VFB8 as listed by the source): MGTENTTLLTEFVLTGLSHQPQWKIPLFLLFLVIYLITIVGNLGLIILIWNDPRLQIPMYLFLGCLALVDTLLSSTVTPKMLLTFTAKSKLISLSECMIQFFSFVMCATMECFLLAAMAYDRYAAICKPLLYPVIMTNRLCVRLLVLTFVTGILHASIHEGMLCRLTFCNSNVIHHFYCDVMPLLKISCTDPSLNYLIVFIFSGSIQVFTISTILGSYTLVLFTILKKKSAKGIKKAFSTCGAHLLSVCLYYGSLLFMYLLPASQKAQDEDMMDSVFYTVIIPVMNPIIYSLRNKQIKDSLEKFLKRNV
Summary of the method: as §1

UniProt Q8VFQ6 = biological target: UniProt Q8VFQ6
Sequence of UniProt Q8VFQ6 (Q8VFQ6 as listed by the source): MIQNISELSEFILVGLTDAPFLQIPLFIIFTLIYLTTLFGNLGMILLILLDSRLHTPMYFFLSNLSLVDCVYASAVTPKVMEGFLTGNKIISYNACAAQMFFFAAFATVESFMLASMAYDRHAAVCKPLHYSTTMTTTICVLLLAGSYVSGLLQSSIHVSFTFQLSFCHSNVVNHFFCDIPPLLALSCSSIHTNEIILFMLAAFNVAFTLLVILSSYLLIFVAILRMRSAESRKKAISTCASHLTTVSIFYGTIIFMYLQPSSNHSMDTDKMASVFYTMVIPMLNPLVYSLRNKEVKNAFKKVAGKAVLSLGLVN
Summary of the method: as §1

Measured: odorant receptor agonist call

CC(C)=C1CCC(C)CC1=O (centres undefined)
inactive: UniProt Q8VF43 | UniProt Q8VF52 | UniProt Q8VFM8 | UniProt Q8VFP5 | UniProt Q8VG01

CCCCCCC(=O)[O-].[H+]
active: UniProt Q8VG01
inactive: UniProt Q8VF24 | UniProt Q8VF44 | UniProt Q8VF52 | UniProt Q8VFG6 | UniProt Q8VFZ6 | UniProt Q8VG22 | UniProt Q8VG26

CCC(=O)O
not listed: UniProt Q8VG26 | UniProt Q8VF73 | UniProt Q8VFB8 | UniProt Q8VFQ6
inactive: all other assays above

O=c1ccc2ccccc2o1
inactive: UniProt Q8VF24 | UniProt Q8VFB8 | UniProt Q8VFG6 | UniProt Q8VFQ6 | UniProt Q8VFZ6 | UniProt Q8VG01
active: UniProt Q8VF44 | UniProt Q8VF52 | UniProt Q8VF73 | UniProt Q8VG22

CCCCCCCCS
not listed: UniProt Q8VG26 | UniProt Q8VF73 | UniProt Q8VFB8 | UniProt Q8VFQ6
inactive: all other assays above

CCCCCCC=CC=O
inactive: UniProt Q8VF43 | UniProt Q8VF52 | UniProt Q8VFM8 | UniProt Q8VFP5 | UniProt Q8VG01

CCCCC(C)=O
not listed: UniProt Q8VG26 | UniProt Q8VF73 | UniProt Q8VFB8 | UniProt Q8VFQ6
inactive: all other assays above

O=C([O-])CCCCCCC(=O)[O-].[H+].[H+]
inactive: UniProt Q8VF43 | UniProt Q8VF52 | UniProt Q8VFM8 | UniProt Q8VFP5 | UniProt Q8VG01

CCCCCCCCCC(=O)[O-].[H+]
not listed: UniProt Q8VG26 | UniProt Q8VF73 | UniProt Q8VFB8 | UniProt Q8VFQ6
inactive: all other assays above

CCCCCO
inactive: UniProt Q8VF24 | UniProt Q8VF44 | UniProt Q8VF52 | UniProt Q8VFG6 | UniProt Q8VFZ6 | UniProt Q8VG01
active: UniProt Q8VG22

CCC(C(=O)O)c1ccccc1 (centres undefined)
inactive: UniProt Q8VF24 | UniProt Q8VF44 | UniProt Q8VF52 | UniProt Q8VFG6 | UniProt Q8VFZ6 | UniProt Q8VG01 | UniProt Q8VG22

Cc1c(C)c(C)c(C=O)c(C)c1C
active: UniProt Q8VF52
inactive: UniProt Q8VF43 | UniProt Q8VFM8 | UniProt Q8VFP5 | UniProt Q8VG01

C=CCOC(=O)CCCCCC
not listed: UniProt Q8VG26 | UniProt Q8VF73 | UniProt Q8VFB8 | UniProt Q8VFQ6
inactive: all other assays above

CCCCCC=O
not listed: UniProt Q8VG26 | UniProt Q8VF73 | UniProt Q8VFB8 | UniProt Q8VFQ6
inactive: all other assays above

CCCCCCCC(C)=O
not listed: UniProt Q8VG26 | UniProt Q8VF73 | UniProt Q8VFB8 | UniProt Q8VFQ6
inactive: all other assays above

CC=Cc1ccc(OC)cc1
inactive: UniProt Q8VF43 | UniProt Q8VF52 | UniProt Q8VFM8 | UniProt Q8VFP5 | UniProt Q8VG01

CCCCCCC(C)O (centres undefined)
inactive: UniProt Q8VF43 | UniProt Q8VF52 | UniProt Q8VFM8 | UniProt Q8VFP5 | UniProt Q8VG01

CCOC(=O)C(C)CC (centres undefined)
inactive: UniProt Q8VF43 | UniProt Q8VF52 | UniProt Q8VFM8 | UniProt Q8VFP5 | UniProt Q8VG01

OCCc1ccccc1
inactive: UniProt Q8VF43 | UniProt Q8VF52 | UniProt Q8VFM8 | UniProt Q8VFP5 | UniProt Q8VG01

CCCCCOC(=O)CCCCC
not listed: UniProt Q8VG26 | UniProt Q8VF73 | UniProt Q8VFB8 | UniProt Q8VFQ6
inactive: all other assays above

CCCCCC(=O)CC
not listed: UniProt Q8VG26 | UniProt Q8VF73 | UniProt Q8VFB8 | UniProt Q8VFQ6
inactive: all other assays above

O=C(O)C1CCC1
inactive: UniProt Q8VF43 | UniProt Q8VF52 | UniProt Q8VFM8 | UniProt Q8VFP5 | UniProt Q8VG01

CCCCCC1=C(C)CCC1=O
active: UniProt Q8VF52 | UniProt Q8VG22
not listed: UniProt Q8VG26 | UniProt Q8VF73 | UniProt Q8VFB8 | UniProt Q8VFQ6
inactive: all other assays above

CCCCOC(=O)C(C)OC(=O)CCC (centres undefined)
inactive: UniProt Q8VF24 | UniProt Q8VF44 | UniProt Q8VF52 | UniProt Q8VFG6 | UniProt Q8VFZ6 | UniProt Q8VG01 | UniProt Q8VG22

Reference: the M2OR odorant receptor database
